The values below come from ChEMBL document CHEMBL4038305, “Benzoxaborole Antimalarial Agents. Part 5. Lead Optimization of Novel Amide Pyrazinyloxy Benzoxaboroles and Identification of a Preclinical Candidate” (J Med Chem, 2017).

Series [1] relates to Plasmodium berghei. Kind of series: Antimalarial activity against Plasmodium berghei infected in Swiss Webster mouse assessed as mouse survival rate at 100 mg/kg administered once daily via oral gavage for 4 consecutive days beginning 1 hr after infection measured on day 18 post infection relative to control. It is filed as functional. The essentials:
(§1)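 Mice given an intraperitoneal injection of P. berghei-infected erythrocytes taken from a previously infected animal. Oral dosing once daily for 4 consecutive days, starting 1 h after infection. Vehicle: polyethylene glycol 300/propylene glycol/water (weight ratio 55/25/20). Percent survival recorded daily from day 4 to day 20. Chloroquine 30 mg/kg and vehicle-only groups served as controls.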

In series [2] the test system is Plasmodium berghei. Description: Antimalarial activity against Plasmodium berghei infected in Swiss Webster mouse assessed as mouse survival rate at 100 mg/kg administered once daily via oral gavage for 4 consecutive days beginning 1 hr after infection measured on day 19 post infection relative to control. It is filed as functional. The essentials: as §1
The subject of series [3] is Plasmodium berghei. Description: Antimalarial activity against Plasmodium berghei infected in Swiss Webster mouse assessed as mouse survival rate at 11 mg/kg administered once daily via oral gavage for 4 consecutive days beginning 1 hr after infection measured on day 13 post infection relative to control. It is filed as functional. The gist of the method: as §1
For series [4], the system named is Plasmodium berghei. Kind of series: Antimalarial activity against Plasmodium berghei infected in Swiss Webster mouse assessed as mouse survival rate at 0.3 mg/kg administered once daily via oral gavage for 4 consecutive days beginning 1 hr after infection measured on day 6 post infection relative to control. It is filed as functional. The essentials:
as §1

For series [5], the system named is Salmonella typhimurium. Kind of series: Genotoxicity in Salmonella typhimurium TA100 assessed as number of revertants per plate at 1500 ug/plate in presence of rat liver S9 fraction by Ames test (reference value: 141 +/- 1). Conditions: salmonella enterica subsp. enterica serovar typhimurium. It is filed as toxicity. (In general: In the Ames test, an excess of revertant colonies over the control signals mutagenicity.)

Series [6] concerns Salmonella typhimurium. Description: Genotoxicity in Salmonella typhimurium TA1535 assessed as number of revertants per plate at 1500 ug/plate in absence of rat liver S9 fraction by Ames test (reference value: 10 +/- 3). The conditions noted are these: salmonella enterica subsp. enterica serovar typhimurium. It counts as toxicity.
The subject of series [7] is Rattus norvegicus. Kind of series: Genotoxicity in rat assessed as micronucleated polychromatic erythrocytes in bone marrow at 1000 mg/kg administered via oral gavage measured after 24 hrs post dose by micronucleus assay (reference value: 0.07 +/- 0.05%). The conditions noted are these: in vivo. It counts as toxicity, organism-based.
Series [8] concerns Lymphocyte. Description: Genotoxicity in human lymphocytes assessed as replication index at 355.15 ug/mL after 28 hrs in absence of rat liver S9 fraction by micronucleus assay relative to control. It counts as toxicity, cell-based. The gist of the method:
(§2)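 Human lymphocytes exposed for 3 h with or without rat liver S9, or 28 h without S9, with 1% DMSO as vehicle control. Replication index = (binucleated + 2 × multinucleated cells)/total cells. Cytotoxicity (%) = 100 − (RI treated/RI vehicle) × 100.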

For series [9], the system named is Salmonella typhimurium. Description: Genotoxicity in Salmonella typhimurium TA100 assessed as number of revertants per plate at 1.5 ug/plate in presence of rat liver S9 fraction by Ames test (reference value: 141 +/- 1). It is filed as toxicity. The conditions noted are these: salmonella enterica subsp. enterica serovar typhimurium.
In series [10] the test system is Lymphocyte. Kind of series: Genotoxicity in human lymphocytes assessed as replication index at 80 ug/mL after 28 hrs in absence of rat liver S9 fraction by micronucleus assay relative to control. It counts as toxicity, cell-based. The essentials: as §2
Series [11] can be described thus: Terminal half life in Sprague-Dawley rat at 5 mg/kg, po via gavage by HPLC/MS analysis. It counts as ADME, organism-based. Conditions: in vivo, read-out: beta t1/2 (converted).
Series [12] has as its system Plasmodium falciparum. Kind of series: Antimalarial activity against Plasmodium falciparum NF54 infected in human erythrocytes assessed as reduction in [3H]-hypoxanthine incorporation preincubated for 24 hrs followed by [3H]-hypoxanthine addition measured after 24 hrs by scintillation counting method. It counts as functional, cell-based.
In series [13] the test system is Escherichia coli. Description: Genotoxicity in Escherichia coli WP2uvrA assessed as number of revertants per plate at 150 ug/plate in absence of rat liver S9 fraction by Ames test (reference value: 45 +/- 9). It counts as toxicity.
Series [14] has as its system Rattus norvegicus. Description: Genotoxicity in rat assessed as change in polychromatic erythrocytes in bone marrow at 1000 mg/kg administered via oral gavage measured after 24 hrs post dose by micronucleus assay relative to control. Conditions: in vivo. It counts as toxicity, organism-based.
For series [15], the system named is Salmonella typhimurium. Description: Genotoxicity in Salmonella typhimurium TA1535 assessed as number of revertants per plate at 15 ug/plate in presence of rat liver S9 fraction by Ames test (reference value: 10). It counts as toxicity. The conditions noted are these: salmonella enterica subsp. enterica serovar typhimurium.
The subject of series [16] is Escherichia coli. Kind of series: Genotoxicity in Escherichia coli WP2uvrA assessed as number of revertants per plate at 1500 ug/plate in absence of rat liver S9 fraction by Ames test (reference value: 45 +/- 9). It is filed as toxicity.
For series [17], the system named is Lymphocyte. Description: Genotoxicity in human lymphocytes assessed as increase in frequency of micronucleated cells at 160 ug/mL after 3 hrs in presence of rat liver S9 fraction by micronucleus assay (reference value: 0.63%). It is filed as toxicity, cell-based. The conditions noted are these: s9, 3 h.
Series [18] deals with Salmonella typhimurium. Kind of series: Genotoxicity in Salmonella typhimurium TA1537 assessed as number of revertants per plate at 50 ug/plate in presence of rat liver S9 fraction by Ames test (reference value: 11 +/- 4). It counts as toxicity. Conditions: salmonella enterica subsp. enterica serovar typhimurium.
Series [19] deals with Salmonella typhimurium. Description: Genotoxicity in Salmonella typhimurium TA98 assessed as number of revertants per plate at 50 ug/plate in presence of rat liver S9 fraction by Ames test (reference value: 19 +/- 8). The conditions noted are these: salmonella enterica subsp. enterica serovar typhimurium. It is filed as toxicity.
Series [20] concerns Salmonella typhimurium. Kind of series: Genotoxicity in Salmonella typhimurium TA1535 assessed as number of revertants per plate at 500 ug/plate in presence of rat liver S9 fraction by Ames test (reference value: 10). It counts as toxicity. The conditions noted are these: salmonella enterica subsp. enterica serovar typhimurium.
Series [21] has as its system Plasmodium falciparum. Description: Antimalarial activity against Plasmodium falciparum V1/S infected in human erythrocytes assessed as reduction in [3H]-hypoxanthine incorporation preincubated for 24 hrs followed by [3H]-hypoxanthine addition measured after 24 hrs by scintillation counting method. It is filed as functional, cell-based.
In series [22] the test system is Salmonella typhimurium. Kind of series: Genotoxicity in Salmonella typhimurium TA1535 assessed as number of revertants per plate at 1.5 ug/plate in presence of rat liver S9 fraction by Ames test (reference value: 10). It counts as toxicity. Conditions: salmonella enterica subsp. enterica serovar typhimurium.
A short description of series [23]: Clearance in Beagle dog at 5 mg/kg, iv by HPLC/MS analysis. It counts as ADME, organism-based, Canis lupus familiaris. The conditions noted are these: in vivo. The gist of the method:
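Female CD-1 mice, male SD rats and beagle dogs received 5 mg/kg either iv or by oral gavage. Vehicle was PEG 300/propylene glycol/water (55/25/20, pH 6). Blood was sampled and drug measured by HPLC-MS/MS.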

Series [24] concerns Escherichia coli. Kind of series: Genotoxicity in Escherichia coli WP2uvrA assessed as number of revertants per plate at 1500 ug/plate in presence of rat liver S9 fraction by Ames test (reference value: 42 +/- 6). It counts as toxicity.
Series [25] relates to Salmonella typhimurium. Kind of series: Genotoxicity in Salmonella typhimurium TA1537 assessed as number of revertants per plate at 150 ug/plate in absence of rat liver S9 fraction by Ames test (reference value: 19 +/- 9). It is filed as toxicity. The conditions noted are these: salmonella enterica subsp. enterica serovar typhimurium.
Series [26] relates to Escherichia coli. Description: Genotoxicity in Escherichia coli WP2uvrA assessed as number of revertants per plate at 500 ug/plate in presence of rat liver S9 fraction by Ames test (reference value: 42 +/- 6). It counts as toxicity.
Series [27] in a line: Oral bioavailability in Beagle dog at 5 mg/kg by HPLC/MS analysis. It is filed as ADME, organism-based, Canis lupus familiaris. The conditions noted are these: in vivo. The gist of the method: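 Female CD-1 mice, male SD rats or beagle dogs given 5 mg/kg by iv injection or oral gavage. Formulation was PEG300/propylene glycol/water 55/25/20, pH 6. Blood samples analysed by HPLC–MS/MS; parameters include AUC0-inf extrapolated to infinity and terminal half-life.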

The test system of series [28] is Plasmodium falciparum. Description: Antimalarial activity against Plasmodium falciparum 3D7 0087/N9 infected in NOD/SCID IL2R gamma null mouse assessed as decrease in parasitemia at 0.3 to 75 mg/kg up to 7 days post infection. It counts as functional, organism-based. The gist of the method: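 Human-erythrocyte-engrafted NODscidIL2Rγnull mice carrying P. falciparum Pf3D70087/N9 in peripheral blood; compound given orally once daily for four consecutive days.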

Active and inactive are the calls of the source. The rule behind the calls is not given here.

`Cc1c(Oc2cnc(C(=O)N3CC(O)(C(C)C)C3)cn2)ccc2c1B(O)OC2`: the survival at 100 mg/kg in the series on Plasmodium berghei [1] and in the series on Plasmodium berghei [2] was 80% throughout. In addition, in the series with Plasmodium berghei [3], the survival at 11 mg/kg stood at 20%.
On to `Cc1c(Oc2cnc(C(=O)NC(C)CO)cn2)ccc2c1B(O)OC2` (stereo not drawn), for which, in the series with Plasmodium berghei [4], the survival at 0.3 mg/kg turned out to be 20%.
As a reminder, the IC50 is the concentration needed to halve the response being measured. Broadly, the clearance is a measure of how efficiently the substance is removed, as volume per time. A higher clearance goes with efficient removal. As for `Cc1c(Oc2cnc(C(=O)N3CC(C)(O)C3)cn2)ccc2c1B(O)OC2`, the Activity in the series with Salmonella typhimurium [5] was determined as 144; with Salmonella typhimurium [6], 7; with Rattus norvegicus [7], 0.08%; in the series on Lymphocyte [8], 33%; in the series on Salmonella typhimurium [9], 150; with Lymphocyte [10] it was 7%. Also, the Activity came to 56 with Escherichia coli [13]; 0% in the series on Rattus norvegicus [14]; 12 with Salmonella typhimurium [15]; 33 in the series on Escherichia coli [16]; 0.5% with Lymphocyte [17]; 9 in the series with Salmonella typhimurium [18]. Moreover, the Activity with Salmonella typhimurium [19] was 17; with Salmonella typhimurium [20], 6; in the series with Salmonella typhimurium [22], 9; in the series with Escherichia coli [24], 26; in the series with Salmonella typhimurium [25] it was 15; in the series with Escherichia coli [26], 35. Moreover, the half-life in [11] was 5.2 h. Besides, the figures for the IC50 in the series on Plasmodium falciparum [12] and with Plasmodium falciparum [21] were 36 nM and 63 nM, respectively. Also, the clearance in [23] was 0.505 mL/min/kg. Further, in [27], the bioavailability is 127%. Besides, in the series with Plasmodium falciparum [28], the outcome was Active.
